aSyn 5UTR inh = MLPCN primary screen, SNCA 5' untranslated region | actives 0.82% (n = 300,000) | alpha-synuclein 5'UTR reporter, inhibitor activity | AID 1813 | inhibition, % (tested at 7.5 µM); in the data active = inhibition above about 60%;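 note: H4 neuroglioblastoma cells stably carrying SNCA 5'UTR luciferase fusion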
CSC inhib = blocks cancer stem cells. cancer stem cell-like cells viability, luminescence. inhibition, % at 7.5 µM. actives 1.1% (n = 300,000); in the data active = inhibition above about 75%; tested in HMLE shEcad cells
SKKanGAS inh = SKKanGAS growth inhibition; actives 1.3% (n = 300,000); inhibition, % at 7.5 µM; S. pyogenes SKKanGAS, kanamycin growth, BacTiter-Glo, 6 h;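 active = mean replicate score, as percent of positive control median, at least 50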;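 note: strain carries kanamycin resistance gene driven by streptokinase promoter and grows in 40 µg/ml kanamycin; loss of luminescence reflects streptokinase promoter inhibition or plain growth inhibition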
Mdm2 MdmX PPI = inhibitors of human Mdm2/MdmX interaction; inhibition, % at 8 µM; O15151+Q00987; actives 3% (n = 330,000); SaOS-2 split-luciferase Mdm2/MdmX complementation, luminescence; AID 485346;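 active = inhibition of at least 50% at 8 µM in the primary screen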
Target sequence (O15151 whole entry, looked up): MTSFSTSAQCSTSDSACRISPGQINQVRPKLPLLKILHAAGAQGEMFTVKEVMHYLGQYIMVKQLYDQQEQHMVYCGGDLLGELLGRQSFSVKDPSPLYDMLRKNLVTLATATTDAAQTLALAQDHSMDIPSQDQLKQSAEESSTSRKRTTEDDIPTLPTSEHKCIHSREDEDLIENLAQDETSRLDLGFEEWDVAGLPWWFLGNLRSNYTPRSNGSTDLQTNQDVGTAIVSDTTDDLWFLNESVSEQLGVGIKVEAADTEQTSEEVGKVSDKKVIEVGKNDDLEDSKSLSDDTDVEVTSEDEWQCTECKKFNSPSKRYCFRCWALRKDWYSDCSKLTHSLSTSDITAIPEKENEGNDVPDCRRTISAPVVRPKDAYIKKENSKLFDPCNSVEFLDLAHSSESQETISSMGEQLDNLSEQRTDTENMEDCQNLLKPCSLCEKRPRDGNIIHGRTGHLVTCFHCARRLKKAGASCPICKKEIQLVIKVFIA
Target sequence (Q00987 whole entry, looked up): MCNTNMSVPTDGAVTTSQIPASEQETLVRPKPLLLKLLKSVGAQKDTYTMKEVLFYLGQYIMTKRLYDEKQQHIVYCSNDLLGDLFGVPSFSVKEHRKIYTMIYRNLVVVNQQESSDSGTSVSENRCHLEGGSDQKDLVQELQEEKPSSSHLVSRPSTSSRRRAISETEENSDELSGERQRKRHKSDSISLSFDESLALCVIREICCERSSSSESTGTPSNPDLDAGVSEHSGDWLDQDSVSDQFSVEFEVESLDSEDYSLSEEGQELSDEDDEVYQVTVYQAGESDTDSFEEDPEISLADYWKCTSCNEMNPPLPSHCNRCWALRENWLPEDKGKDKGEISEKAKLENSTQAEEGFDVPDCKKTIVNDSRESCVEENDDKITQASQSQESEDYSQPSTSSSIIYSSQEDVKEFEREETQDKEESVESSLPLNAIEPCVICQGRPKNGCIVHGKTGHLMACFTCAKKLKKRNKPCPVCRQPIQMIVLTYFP
T cruzi repl = blocks replication of Trypanosoma cruzi. T. cruzi beta-gal in NIH3T3, luminescence, 90 h. inhibition, % (no concentration beside the values). actives 1.4% (n = 300,000);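 active = mean inhibition across valid replicates above about 55%, limit read from the data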;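 note: signal also drops with host cell toxicity which is not excluded here; higher percent means less beta-gal luminescence so fewer parasites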
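System: NIH/3T3 fibroblasts plus reporter T. cruzi. Medium: DMEM plus 2% FBS. Probe or stimulus: 5000 reporter trypomastigotes per well. Compound: single 50 nL compound addition per well in DMSO. Incubation: co-culture of at least 90 h after 3 h attachment. Detection: GalScreen β-gal luminescence, detergent lysis, 60 min. Evaluation: parasite load inhibition, %.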
Mdm2-MdmX conf = confirmation of human Mdm2/MdmX interaction inhibitors. shares compounds with Mdm2 MdmX PPI. Mdm2-MdmX binding, luminescent assay. inhibition, % at 8 µM. actives 55% (n = 10,000). AID 489028; in the data active = inhibition above about 40%
Full FLuc ctr = inhibits full-length luciferase, flagging false Mdm2/MdmX hits; inhibition, % at 8 µM; shares compounds with Mdm2 MdmX PPI; SaOS-2 full-length luciferase counterscreen, luminescence; actives 77% (n = 6,200);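 active = mean inhibition at 8 µM reaching about 37%, which flags the compound as non-specific, limit read from the data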;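 note: p53-null SaOS-2 cells with luciferase driven by a doxycycline-inducible promoter; compound on cells about two nights before reading with doxycycline added after day one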
Numbers stand for hits; – = inactive; ? = inconclusive; · = no result given; + = active, no number. This is a sample that favours compounds with a hit; in the whole collection about 5.4% have one here.

SMILES	aSyn 5UTR inh	CSC inhib	SKKanGAS inh	Mdm2 MdmX PPI	T cruzi repl	Mdm2-MdmX conf	Full FLuc ctr
Cc1ccc(-c2nnc(N3CCN(C(=O)c4cccs4)CC3)c3ccccc23)cc1	–	–	–	55	–	–	·
COc1ccc2cc3c(N)nn(C(=O)Cc4c[nH]c5ccccc45)c3nc2c1	–	–	–	93.2	–	98.1	52.1
Cc1cccc(Cn2cc(/C=C/[N+](=O)[O-])c3ccccc32)c1	–	108.6	–	57.5	–	–	·
Cc1ccc2c(c1)N(CC(=O)N1CCCC1)C(=O)C(C)O2 (stereo not given)	–	–	–	–	–	·	·
CCOc1cc(S(=O)(=O)N2CC=C(c3ccc(F)cc3)CC2)c(OCC)cc1-n1cnnn1	–	–	–	53	–	53	82
CC1CC(C)CN(c2ncc3c(n2)CC(c2ccc(Cl)cc2)CC3=O)C1 (stereo not given)	–	–	–	–	–	·	·
Cc1cc(C)cc(CC2CC(=O)N(c3ccc([N+](=O)[O-])cc3)C2=O)c1 (stereo not given)	–	–	–	–	–	·	·
CCOc1cc(CNc2cccc3[nH]c(C)nc23)ccc1OC	–	–	–	–	–	·	·
COc1ccc(/C=N/NC(=O)COc2ccccc2-c2ccccc2)cc1	70	–	–	56	–	68	90
COC(=O)C1=C(C)N(Cc2ccccc2)C(=NCCCCO)N[C@H]1c1cccc(C(F)(F)F)c1	·	–	·	52	·	–	·
Cc1ccc(C(CNC(=O)c2ccc(Br)o2)N2CCN(C)CC2)cc1 (stereo not given)	–	–	–	–	–	·	·
COc1ccc(Nc2nc3ccccc3nc2NS(=O)(=O)c2cccs2)cc1	–	–	–	–	–	·	·
CC(C)C[C@H]1CNC(=O)C(=O)N1C[C@H](C)NC(=O)Cc1ccccc1	–	–	–	–	–	·	·
COc1ccc(C[C@H]2CN3C(=NC[C@@H]3Cc3ccc(O)cc3)N2C[C@H](C)NC(=O)c2ccc(C)c(Br)c2)cc1	–	–	–	86.3	–	–	·
COc1ccc(C(C)NC(=O)c2ccncc2)cc1 (stereo not given)	–	–	–	–	–	·	·
O=C(CCl)N1CCN2C(=O)c3ccccc3C12c1ccc(Cl)cc1 (stereo not given)	–	–	–	100.1	–	48.2	–
FC(F)(F)c1ccc(C2[C@H]3CN(Cc4ccc(-c5ccccc5)cc4)[C@H](c4ccccc4)C34CC2(c2cccnc2)C4)cc1 (stereo not given in full)	–	–	–	53.5	–	–	58.5
CCCCC(=O)NC(c1ccc(N(CC)CC)cc1)c1ccc2cccnc2c1O (stereo not given)	67.9	+	–	82.5	68.1	85.8	–
CC(C)c1nc(SCC(=O)N2CCCc3ccccc32)c2c(=O)n(C)c(=O)n(C)c2n1	–	–	–	55.2	–	46.9	51.4
COC(=O)c1cccc(C(=O)N2CCCC(CCC(=O)N(C)CCc3ccccn3)C2)c1 (stereo not given)	–	–	–	–	–	·	·
CC(C)CC[n+]1ccccc1/C=C/c1ccc(N(C)C)cc1	79.1	–	–	80.0	–	73.8	–
O=C(Nc1ccncc1NC(=O)c1cccc([N+](=O)[O-])c1)c1cccc([N+](=O)[O-])c1	–	–	–	87.4	–	55.5	–
CN(C(=O)COC(=O)CNC(=O)c1ccc(C(C)(C)C)cc1)c1c(N)n(Cc2ccccc2)c(=O)[nH]c1=O	–	·	–	–	–	·	·
NS(=O)(=O)c1ccc(CCNC(=O)c2cc(-c3ccccn3)nc3ccc(Br)cc23)cc1	–	–	–	76.9	–	–	·
CC(C)n1cc(CN2CCCC(C(=O)Nc3cccc(-c4cc5ccccc5[nH]4)c3)C2)cn1 (stereo not given)	?	–	–	78	–	–	·
SMILES	aSyn 5UTR inh	CSC inhib	SKKanGAS inh	Mdm2 MdmX PPI	T cruzi repl	Mdm2-MdmX conf	Full FLuc ctr
C[C@]12C(=O)N(c3ccccc3)C(=O)N1[C@@H]1c3ccccc3OC[C@@H]1[C@H]2c1ccccc1	–	–	–	–	–	·	·
CCC(=O)Nc1ccc(-c2cc(-c3ccccc3)nc(-c3ccc(NC(=O)CC)cc3)n2)cc1	–	–	–	84.5	–	–	63.9
Cc1cc(/C=C2\Cc3ccccc3C2=O)c(C)n1-c1ccccc1	?	–	–	80	–	64	73
CC(C)Cc1cc(C(=O)N2N=C(C(F)F)CC2(O)C(F)F)c2ccccc2n1 (stereo not given)	–	–	–	–	–	·	·
COc1ccccc1C(=O)Nc1nc2ccccc2s1	109	105	–	93	–	90	–
CCCCC(CCC(=O)O)(C(=O)OCC)c1csc(Nc2ccccc2)n1 (stereo not given)	–	–	–	–	–	·	·
COc1cc2oc(-c3ccc(O)cc3)cc(=O)c2c(OC)c1O	–	·	–	50.8	–	–	·
COC(=O)C(CC(=O)c1ccc(Br)cc1)n1ccnc1 (stereo not given)	–	·	–	98.5	–	–	·
O=C(O)CCCn1c(O)c(C=C2N=c3ccccc3=N2)sc1=S	–	–	–	–	–	·	·
O=C(C1=C[C@H](C2CC2)C[C@H](OCc2ccc(CO)cc2)O1)N1CCOCC1	–	–	–	–	–	·	·
COc1cc(C(=O)Nc2ccc3nc(N4CCN(C)CC4)cc(C)c3c2)cc(OC)c1OC	–	–	–	53.0	–	–	·
Cc1ccc(OCCn2ccnc2)c(C)c1	–	–	–	–	–	·	·
COc1cc(-c2cc(C(=O)N3CCCCCC3)c3ccccc3n2)cc(OC)c1OC	·	·	·	–	·	·	·
COc1ccc(C(=O)O/N=C(\N)Cc2cccs2)cc1OC	–	–	–	86	–	51	68
COc1ccc(Cn2ccnc2SCC(=O)Nc2ccccc2OC)cc1	–	–	–	–	–	·	·
Cc1ccc(-c2csc3ncnc(Sc4nnc(CN5CCCCCC5=O)o4)c23)cc1	–	81.0	–	83.4	–	100.2	–
Cn1c(=O)n(C)c2cc(/C=C3/NC(=O)N(Cc4ccccc4)C3=O)ccc21	–	–	–	50.7	–	–	87.7
Cn1nnnc1Sc1ncnc2scc(-c3ccc(Cl)cc3)c12	·	82.7	·	100.3	·	98.9	52.2
C[C@H]1CN([C@@H](C)CO)C(=O)c2cccc(NC(=O)Nc3ccc(C(F)(F)F)cc3)c2O[C@@H]1CN(C)S(=O)(=O)c1ccc(Cl)cc1	·	130	·	58	·	–	·
CCOc1cc(/C=C2/NC(=O)N(CC(=O)Nc3cccc(C)c3)C2=O)ccc1OC	–	–	–	70.2	–	65.2	–
OC(CNCc1ccc(-c2ccccc2)cc1)c1ccccc1 (stereo not given)	–	–	–	53	–	58	–
COc1ccccc1CNCC(O)(c1ccc(Cl)cc1)c1ccc(Cl)cc1	–	–	–	54	–	–	·
CCN(CC)C(=O)[C@H]1CC(CC(=O)NCC23CC4CC(CC(C4)C2)C3)C(=O)N2CCc3c([nH]c4ccc(OC)cc34)[C@]12C (stereo not given in full)	·	·	·	64.5	·	–	·

Bioassay records deposited in PubChem BioAssay by several laboratories.
